# In ChEMBL document CHEMBL4261508, “Pyrazolo[3,4-d]pyrimidines as sigma-1 receptor ligands for the treatment of pain. Part 2: Introduction of cyclic substituents in position 4” (Medchemcomm, 2017):
# Calls of active or inactive are those of the source.
# What was measured:
# [1] = biological target: Sigma non-opioid intracellular receptor 1 (Homo sapiens, UniProt Q99720); test: Displacement of [3H]-(+)-pentazocine from recombinant human sigma1 receptor expressed in HEK293 cell membranes after 120 mins by microbeta scintillation counting method
# Chain of Sigma non-opioid intracellular receptor 1 (Q99720 whole entry): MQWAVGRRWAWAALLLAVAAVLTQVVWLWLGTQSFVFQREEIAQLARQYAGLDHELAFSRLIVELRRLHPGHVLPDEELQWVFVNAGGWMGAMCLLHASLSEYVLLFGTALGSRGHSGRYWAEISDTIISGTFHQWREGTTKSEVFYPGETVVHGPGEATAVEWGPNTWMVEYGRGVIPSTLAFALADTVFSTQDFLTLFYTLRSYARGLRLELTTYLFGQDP
# [2] = species: Cavia porcellus; test: Displacement of [3H]-DTG from sigma2 receptor in guinea pig brain membranes at 1 uM after 120 mins in presence of sigma1 […] (+)-SKF10047 by microbeta scintillation counting method relative to control; format: cell membranes; conditions: Membrane
# Procedure, shortened: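 σ2R binding in guinea pig brain membranes with [³H]-di-o-tolylguanidine as radioligand. Compound tested at 1 μM as % inhibition. Mean of two determinations.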
# [3] = Stability of the compound assessed as drug degradation at pH 7.4; format: physicochemical; conditions: buffer
# Procedure, shortened: (§1)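 Chemical stability measured by LC/MS. A 10 mM DMSO stock of compound was diluted into phosphate buffer pH 7.4 or 0.01 M HCl pH 2.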
# [4] = Stability of the compound assessed as drug degradation at pH 2; format: physicochemical; conditions: buffer; procedure, shortened: as §1
# [5] = test system: HepG2; test: Cytotoxicity against human HepG2 cells up to 100 uM by MTT assay; format: cell-based
# Procedure, shortened: (§2)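 HepG2 cells exposed to compound up to 100 μM. Cytotoxicity read by MTT and by Neutral Red uptake.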
# [6] = test system: Mus musculus; test: Analgesic activity in formalin-induced nociception CD-1 mouse model assessed as reduction in time spent in licking or biting formalin injected hind paw at 40 mg/kg, ip pretreated for 30 mins followed by formalin stimulation measured up to 5 mins; format: functional, organism-based
# [7] = test system: Mus musculus; test: Analgesic activity in formalin-induced nociception CD-1 mouse model assessed as reduction in time spent in licking or biting formalin injected hind paw at 80 mg/kg, po pretreated for 30 mins followed by formalin stimulation measured after 15 to 30 mins relative to control; format: functional; set-up: scale not given: the % may be the effect or the level left
# Procedure, shortened: (§3)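 Mice received drug i.p. (40 mg/kg) or p.o. (80 mg/kg), and formalin was injected intraplantar. Paw licking-biting time in phase II (delayed phase) was scored. Result is % antinociception in treated animals vs vehicle.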
# [8] = biological target: CYP2C9 (Homo sapiens, UniProt P11712); test: Inhibition of recombinant human CYP2C9 at 1 uM relative to control; format: ADME
# Chain of CYP2C9 (P11712 whole entry): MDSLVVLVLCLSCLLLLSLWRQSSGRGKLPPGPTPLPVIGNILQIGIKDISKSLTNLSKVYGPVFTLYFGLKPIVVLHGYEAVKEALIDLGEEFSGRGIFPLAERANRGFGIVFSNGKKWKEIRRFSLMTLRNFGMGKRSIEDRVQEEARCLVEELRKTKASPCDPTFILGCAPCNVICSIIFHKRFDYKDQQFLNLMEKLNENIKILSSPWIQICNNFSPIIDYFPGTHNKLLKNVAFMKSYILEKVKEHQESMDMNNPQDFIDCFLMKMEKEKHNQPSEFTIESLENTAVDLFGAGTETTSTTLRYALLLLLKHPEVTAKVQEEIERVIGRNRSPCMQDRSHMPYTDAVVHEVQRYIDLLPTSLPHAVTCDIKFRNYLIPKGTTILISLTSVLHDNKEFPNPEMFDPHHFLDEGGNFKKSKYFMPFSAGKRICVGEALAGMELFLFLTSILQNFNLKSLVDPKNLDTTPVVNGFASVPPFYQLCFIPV
# [9] = Displacement of [3H]-DTG from sigma2 receptor in guinea pig brain membranes after 120 mins in presence of sigma1 […] (+)-SKF10047 by microbeta scintillation counting method; format: cell membranes, Cavia porcellus, Membrane
# [10] = Intrinsic clearance in human liver microsomes assessed as per mg protein at 1 uM after 1 hr in presence of NADPH-generating system by UPLC-MS/MS analysis; format: ADME, microsome; conditions: read-out: CLH
# [11] = test system: Mus musculus; test: Analgesic activity in formalin-induced nociception CD-1 mouse model assessed as reduction in time spent in licking or biting formalin injected hind paw at 40 mg/kg, ip pretreated for 30 mins followed by formalin stimulation measured after 15 to 30 mins relative to control; format: functional; set-up: scale not given: the % may be the effect or the level left; procedure, shortened: as §3
# [12] = Thermodynamic solubility of the compound in pH 7.4 phosphate buffer; format: physicochemical; conditions: read-out: Therm_solubility
# [13] = test system: Mus musculus; test: Analgesic activity in formalin-induced nociception CD-1 mouse model assessed as reduction in time spent in licking or biting formalin injected hind paw at 80 mg/kg, po pretreated for 30 mins followed by formalin stimulation measured up to 5 mins; format: functional, organism-based
# [14] = Apparent permeability in human Caco2 cells; format: ADME, cell-based; conditions: Caco-2
# [15] = test system: Salmonella typhimurium; test: Genotoxicity in Salmonella typhimurium TA1535 harboring pSK1002 by […]; format: toxicity, organism-based; conditions: salmonella enterica subsp. enterica serovar typhimurium
# [16] = biological target: CYP2D6 (Homo sapiens, UniProt P10635); test: Inhibition of recombinant human CYP2D6 at 1 uM relative to control; format: ADME
# Chain of CYP2D6 (P10635 whole entry): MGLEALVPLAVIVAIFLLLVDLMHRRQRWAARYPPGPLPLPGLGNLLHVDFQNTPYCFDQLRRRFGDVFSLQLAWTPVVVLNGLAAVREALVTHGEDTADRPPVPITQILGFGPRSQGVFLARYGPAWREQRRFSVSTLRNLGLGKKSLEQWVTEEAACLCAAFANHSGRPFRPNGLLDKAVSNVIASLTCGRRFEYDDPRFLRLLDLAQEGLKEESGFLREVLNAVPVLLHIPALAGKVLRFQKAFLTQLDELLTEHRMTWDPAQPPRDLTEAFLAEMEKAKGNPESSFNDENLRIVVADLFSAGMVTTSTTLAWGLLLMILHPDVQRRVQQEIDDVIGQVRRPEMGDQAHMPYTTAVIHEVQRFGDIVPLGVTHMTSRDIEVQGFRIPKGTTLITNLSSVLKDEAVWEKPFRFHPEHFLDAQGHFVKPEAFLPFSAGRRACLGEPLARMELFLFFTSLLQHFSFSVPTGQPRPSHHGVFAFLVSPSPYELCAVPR
# [17] = test system: HepG2; test: Cytotoxicity against human HepG2 cells up to 100 uM by neutral red uptake assay; format: cell-based; procedure, shortened: as §2
# [18] = test system: Mus musculus; test: Antinociceptive activity in partial sciatic nerve ligation CD-1 mouse model of neuropathic pain assessed as reduction in mechanical hypersensitivity at 80 mg/kg, po administered 8 days post partial sciatic nerve injury measured after 30 mins by von frey filament assay relative to control; format: functional; set-up: scale not given: the % may be the effect or the level left
# Procedure, shortened: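 Mice with partial sciatic nerve ligation, drug given orally at 80 mg/kg. Pressure threshold (g) for paw withdrawal to von Frey filament was measured after dosing. It was compared with vehicle response 8 days post-surgery and with pre-ligation baseline to give % reduction of hypersensitivity.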
# [19] = Thermodynamic solubility of the compound in pH 2 phosphate buffer; format: physicochemical; conditions: read-out: Therm_solubility
# [20] = biological target: CYP3A4 (Homo sapiens, UniProt P08684); test: Inhibition of recombinant human CYP3A4 at 1 uM relative to control; format: ADME
# Chain of CYP3A4 (P08684 whole entry): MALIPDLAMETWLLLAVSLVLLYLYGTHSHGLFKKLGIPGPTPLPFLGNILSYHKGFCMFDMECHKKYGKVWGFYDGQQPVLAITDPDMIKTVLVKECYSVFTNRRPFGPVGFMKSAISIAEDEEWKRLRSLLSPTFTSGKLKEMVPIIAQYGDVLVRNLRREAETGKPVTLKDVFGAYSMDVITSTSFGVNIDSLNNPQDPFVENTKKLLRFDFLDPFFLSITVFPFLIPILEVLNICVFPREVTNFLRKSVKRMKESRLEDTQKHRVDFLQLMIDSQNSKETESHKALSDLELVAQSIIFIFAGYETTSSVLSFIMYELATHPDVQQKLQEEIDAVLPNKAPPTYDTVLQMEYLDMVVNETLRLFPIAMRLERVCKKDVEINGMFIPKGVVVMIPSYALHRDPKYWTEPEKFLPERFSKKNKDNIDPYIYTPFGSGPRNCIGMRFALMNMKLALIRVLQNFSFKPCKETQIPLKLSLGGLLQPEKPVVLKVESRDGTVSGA
# [21] = test system: Mus musculus; test: Antinociceptive activity in capsaicin-induced nociception pain CD-1 mouse model assessed as increase in paw withdrawal latency at 80 mg/kg, po pretreated for 30 mins followed by capsaicin challenge measured after 15 mins by von frey filament assay relative to control; format: functional
# Procedure, shortened: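 Capsaicin test in mice, drug given orally at 80 mg/kg. Mechanical hypersensitivity was read as paw withdrawal latency to upward pressure by von Frey filament. Result is % reduction in drug-treated vs vehicle animals.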
# [22] = biological target: CYP2C19 (Homo sapiens, UniProt P33261); test: Inhibition of recombinant human CYP2C19 at 1 uM relative to control; format: ADME
# Chain of CYP2C19 (P33261 whole entry): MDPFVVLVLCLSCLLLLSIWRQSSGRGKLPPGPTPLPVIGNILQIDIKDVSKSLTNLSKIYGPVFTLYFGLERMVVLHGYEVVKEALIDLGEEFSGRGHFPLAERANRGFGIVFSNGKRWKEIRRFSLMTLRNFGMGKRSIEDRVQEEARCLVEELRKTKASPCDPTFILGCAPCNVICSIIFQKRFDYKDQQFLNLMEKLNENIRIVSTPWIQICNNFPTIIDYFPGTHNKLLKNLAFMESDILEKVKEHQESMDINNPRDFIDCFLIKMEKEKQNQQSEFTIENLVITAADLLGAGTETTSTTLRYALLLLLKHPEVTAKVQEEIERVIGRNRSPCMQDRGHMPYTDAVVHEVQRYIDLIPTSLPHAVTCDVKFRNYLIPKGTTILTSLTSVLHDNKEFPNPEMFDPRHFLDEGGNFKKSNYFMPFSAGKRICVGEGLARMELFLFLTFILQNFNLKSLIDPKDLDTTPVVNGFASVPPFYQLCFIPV
# [23] = biological target: T1, CYP1A2 (Homo sapiens, UniProt P05177); test: Inhibition of recombinant human CYP1A2 at 1 uM relative to control; format: ADME
# T1 sequence (P05177 whole entry): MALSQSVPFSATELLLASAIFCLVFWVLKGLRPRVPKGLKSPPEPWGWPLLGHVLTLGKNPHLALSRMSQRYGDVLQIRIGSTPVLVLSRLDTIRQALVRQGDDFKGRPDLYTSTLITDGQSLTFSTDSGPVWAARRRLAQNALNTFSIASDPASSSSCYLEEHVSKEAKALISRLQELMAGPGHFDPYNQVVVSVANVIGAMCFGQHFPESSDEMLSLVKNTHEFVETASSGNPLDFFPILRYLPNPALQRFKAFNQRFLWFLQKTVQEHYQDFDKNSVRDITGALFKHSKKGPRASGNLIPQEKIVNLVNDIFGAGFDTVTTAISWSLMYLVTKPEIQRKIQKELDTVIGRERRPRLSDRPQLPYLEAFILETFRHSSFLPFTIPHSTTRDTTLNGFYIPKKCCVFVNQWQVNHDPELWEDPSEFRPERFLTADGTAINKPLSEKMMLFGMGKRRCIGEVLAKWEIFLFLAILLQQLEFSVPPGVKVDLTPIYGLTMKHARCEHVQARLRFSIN
Ki [1],inhibition [2],Stability [3],Stability [4],Structure (SMILES),further results
2910 nM,–,–,–,CC(C)n1cc(-c2ncnc3c2cnn3CCN2CCCCC2)cn1,–
38300 nM,–,–,–,COc1ccc(-c2ncnc3c2cnn3CCN2CCCCC2)cn1,–
926 nM,–,–,–,c1cncc(-c2ncnc3c2cnn3CCN2CCCCC2)c1,–
112 nM,73%,–,–,Fc1cc(Cl)ccc1-c1ncnc2c1cnn2CCN1CCCCC1,–
715 nM,–,–,–,Cn1cncc1-c1ncnc2c1cnn2CCN1CCCCC1,–
137 nM,–,–,–,Cn1nc(C(F)(F)F)cc1-c1ncnc2c1cnn2CCN1CCCCC1,–
–,–,Stable,Stable,CC(C)(C)C(=O)Nc1ncnc2c1cnn2CCN1CCCCC1,–
300 nM,81%,–,–,CCOc1ccccc1-c1ncnc2c1cnn2CCN1CCCCC1,–
558 nM,47%,–,–,N#Cc1ccc(-c2ncnc3c2cnn3CCN2CCCCC2)cc1,–
707 nM,–,–,–,Cc1ccncc1-c1ncnc2c1cnn2CCN1CCCCC1,–
100 nM,69%,–,–,c1ccc(-c2ncnc3c2cnn3CCN2CCCCC2)cc1,–
709 nM,–,–,–,Cc1cccc(-c2ncnc3c2cnn3CCN2CCCCC2)n1,–
39 nM,87%,Stable,Stable,COc1cc(F)ccc1-c1ncnc2c1cnn2CCN1CCCCC1,–
23800 nM,–,–,–,c1coc(-c2ncnc3c2cnn3CCN2CCCCC2)n1,–
93 nM,83%,Stable,Stable,Fc1ccc(-c2ncnc3c2cnn3CCN2CCCCC2)c(F)c1,–
13800 nM,–,–,–,c1cn(-c2ncnc3c2cnn3CCN2CCCCC2)cn1,–
48 nM,86%,Stable,Stable,Cc1cc(F)ccc1-c1ncnc2c1cnn2CCN1CCCCC1,–
72 nM,–,Stable,Stable,Cc1noc(C)c1-c1ncnc2c1cnn2CCN1CCCCC1,–
165 nM,58%,–,–,CC1(C)CCN(c2ncnc3c2cnn3CCN2CCCCC2)C1,–
31 nM,–,Stable,Stable,Cn1cccc1-c1ncnc2c1cnn2CCN1CCCCC1,–
475 nM,40%,–,–,c1nc(-c2cnsc2)c2cnn(CCN3CCCCC3)c2n1,–
447 nM,–,–,–,Cc1cncc(-c2ncnc3c2cnn3CCN2CCCCC2)c1,–
634 nM,–,–,–,c1ccc(-c2ncnc3c2cnn3CCN2CCCCC2)nc1,–
74 nM,83%,Stable,Stable,Cc1ccccc1-c1ncnc2c1cnn2CCN1CCCCC1,–
125 nM,86%,–,–,FC(F)(F)c1ccccc1-c1ncnc2c1cnn2CCN1CCCCC1,–

Ki [1],inhibition [2],Stability [3],Stability [4],Structure (SMILES),further results
740 nM,–,–,–,Cc1ccc(C)n1-c1ncnc2c1cnn2CCN1CCCCC1,–
1830 nM,–,–,–,c1csc(-c2ncnc3c2cnn3CCN2CCCCC2)n1,–
63 nM,89%,Stable,Stable,Cc1ccc(C)c(-c2ncnc3c2cnn3CCN2CCCCC2)c1,–
95 nM,75%,Stable,Stable,Fc1ccc(-c2ncnc3c2cnn3CCN2CCCCC2)cc1,–
108 nM,67%,–,–,FC1(F)CCN(c2ncnc3c2cnn3CCN2CCCCC2)CC1,–
732 nM,–,–,–,Cc1ncccc1-c1ncnc2c1cnn2CCN1CCCCC1,–
35 nM,–,Stable,Stable,Clc1ccc(-c2ncnc3c2cnn3CCN2CCCCC2)s1,–
294 nM,71%,–,–,c1ccc(C2CCN(c3ncnc4c3cnn4CCN3CCCCC3)C2)cc1 (stereo not given),–
11800 nM,–,–,–,Cn1cnc(-c2ncnc3c2cnn3CCN2CCCCC2)c1,–
43 nM,74%,Stable,Stable,Clc1ccc(-c2ncnc3c2cnn3CCN2CCCCC2)cc1,–
25800 nM,–,–,–,CNC1CCN(c2ncnc3c2cnn3CCN2CCCCC2)C1 (stereo not given),–
1720 nM,–,–,–,c1cc(-c2ncnc3c2cnn3CCN2CCCCC2)ccn1,–
6190 nM,–,–,–,O=C1CCCN1c1ncnc2c1cnn2CCN1CCCCC1,–
57 nM,87%,Stable,Stable,Fc1ccc(-c2ncnc3c2cnn3CCN2CCCCC2)cc1C(F)(F)F,–
82 nM,82%,Stable,Stable,Cc1cccc(-c2ncnc3c2cnn3CCN2CCCCC2)c1,–
76 nM,92%,Stable,Stable,Clc1ccccc1-c1ncnc2c1cnn2CCN1CCCCC1,–
9460 nM,–,–,–,Cn1cc(-c2ncnc3c2cnn3CCN2CCCCC2)cn1,–
–,–,Stable,Stable,Cc1cc(OCCN2CCOCC2)nn1-c1ccc2ccccc2c1,Activity [6]: Active; Activity [7]: 66%; Activity [11]: 50%; Activity [13]: Active; Activity [18]: 62%; Activity [21]: 48%
531 nM,58%,–,–,COc1ccc(-c2ncnc3c2cnn3CCN2CCCCC2)cc1,–
666 nM,–,–,–,c1ccc2c(-c3ncnc4c3cnn4CCN3CCCCC3)cncc2c1,–
802 nM,–,–,–,c1nc(-c2cn[nH]c2)c2cnn(CCN3CCCCC3)c2n1,–
31 nM,95%,Stable,Stable,Cc1ccc(Cl)c(-c2ncnc3c2cnn3CCN2CCCCC2)c1,–
112 nM,66%,–,–,c1ccc2c(c1)ncn2-c1ncnc2c1cnn2CCN1CCCCC1,–
200 nM,67%,–,–,c1nc(N2CCCCC2)c2cnn(CCN3CCCCC3)c2n1,–
112 nM,–,–,–,COc1ncccc1-c1ncnc2c1cnn2CCN1CCCCC1,–

Structure (SMILES),Ki [1],inhibition [2],Stability [3],Stability [4],further results
Cn1nccc1-c1ncnc2c1cnn2CCN1CCCCC1,–,–,Stable,Stable,Activity [5]: Non-Toxic; Activity [6]: Active; Activity [7]: 54%; inhibition at 1 µM [8]: < 50%; Ki [9]: > 1000 nM; microsomal CLint at 1 µM [10]: 2.4 µL/min/mg; Activity [11]: 67%; solubility thermodynamic [12]: 1500 µg/mL; Activity [13]: Active; Papp [14]: 40.7 ×10⁻⁶ cm/s; Activity [15]: Non-Toxic; inhibition at 1 µM [16]: < 50%; Activity [17]: Non-Toxic; Activity [18]: 46%; solubility thermodynamic [19]: 2400 µg/mL; inhibition at 1 µM [20]: < 50%; Activity [21]: 43%; inhibition at 1 µM [22]: < 50%; inhibition at 1 µM [23]: < 50%
